Screening results (PubChem)
This is a sample that favours compounds with a hit; in the whole collection about 2.9% have one here.
SENP8 block-1 = inhibitors of human SENP8 protease; inhibition, % at 10 µM; purified SENP8, Z-RLRGG-aminoluciferin cleavage, luminescence; hit rate 1.2% among 330,000; AID 2540; Q96LD8; in the data active = inhibition above about 50%
Target sequence (Q96LD8 whole entry, looked up): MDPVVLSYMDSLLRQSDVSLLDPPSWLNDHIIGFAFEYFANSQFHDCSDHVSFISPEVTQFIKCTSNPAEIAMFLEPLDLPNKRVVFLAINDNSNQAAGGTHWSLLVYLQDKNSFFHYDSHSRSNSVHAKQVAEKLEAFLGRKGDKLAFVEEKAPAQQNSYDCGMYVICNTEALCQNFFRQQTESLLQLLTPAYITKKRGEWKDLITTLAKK
HSP90 inh = blocks HSP90-mediated luciferase refolding in reticulocyte lysate; Rabbit reticulocyte lysate, luciferase refolding luminescence, 3 h; inhibition, % at 5.6 µM; hit rate 0.91% among 290,000; AID 1789;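 active = inhibition above the screen-wide mean plus 3 SD, computed separately per campaign, cut at about 16% in these data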;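 also: 0% = DMSO wells and 100% = 60 µM geldanamycin wells; inhibitors lower the luminescence because luciferase stays unfolded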
SENP7 block = SENP7 protease inhibition | recombinant SENP7, Z-RLRGG-aminoluciferin luminescence, 40 min | hit rate 1.5% among 330,000 | AID 434973 | Q9BQF6 | inhibition, % at 5 µM;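 active = inhibition above about 50% at the single test dose, limit read from the data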;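 also: plate controls were DMSO with enzyme for no effect and no enzyme buffer wells for full effect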
SENP1 inh = blocks the human SENP1 SUMO protease catalytic domain; Q9P0U3; recombinant SENP1 catalytic domain, CyPet-SUMO1-YPet FRET cleavage; inhibition, % at 10 µM; hit rate 0.21% among 360,000;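 active = inhibition at least 30% at 10 µM, raw YFP signal under a set limit, fluorescence ratio 0.5 to 1.5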;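 also: 0% = enzyme with DMSO and 100% = no enzyme wells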
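Controls: no-enzyme wells low, DMSO-plus-enzyme wells high control. Test system: human recombinant His6-tagged SENP1 catalytic domain enzyme. Reagent: SFCypet-SUMO1-SFYpet FRET protein substrate, 25 nM final. Doses: one dose per compound, 10 µM, 0.5% DMSO. Detection: FRET, CFP and YFP emission. Timing: 50 min reaction at room temperature.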
SENP6 block = inhibitors of human SENP6 protease; Recombinant SENP6 catalytic domain, aminoluciferin luminescence; inhibition, % at 10 µM; hit rate 1.8% among 330,000;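 active = inhibition above about 50% at the single tested dose, limit read from the data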;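 also: plate controls were DMSO wells with enzyme for no effect and DMSO wells lacking enzyme for full effect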
Target sequence (Q9GZR1 628-1112 limits assumed): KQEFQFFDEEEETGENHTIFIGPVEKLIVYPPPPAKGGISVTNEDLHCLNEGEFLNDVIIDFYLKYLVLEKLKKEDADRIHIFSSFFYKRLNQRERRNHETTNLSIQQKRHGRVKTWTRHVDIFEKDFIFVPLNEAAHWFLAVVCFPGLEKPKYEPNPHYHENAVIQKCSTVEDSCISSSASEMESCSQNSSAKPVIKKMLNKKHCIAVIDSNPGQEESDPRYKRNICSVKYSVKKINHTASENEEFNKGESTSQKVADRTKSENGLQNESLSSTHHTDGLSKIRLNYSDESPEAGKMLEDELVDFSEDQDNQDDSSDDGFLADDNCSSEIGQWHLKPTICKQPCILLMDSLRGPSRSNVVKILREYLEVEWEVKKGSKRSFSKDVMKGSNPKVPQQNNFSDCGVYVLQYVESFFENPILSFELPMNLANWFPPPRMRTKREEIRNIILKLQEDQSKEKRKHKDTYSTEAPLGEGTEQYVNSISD
SENP8 block-2 = inhibitors of human SENP8 protease; Q96LD8; recombinant SENP8, Nedd8 substrate fluorescence; inhibition, % at 20 µM; hit rate 0.64% among 360,000; in the data active = inhibition mostly above about 40%, no sharp cut-off; inactive = mostly below about 27%
SENP8 conf-1 = confirmation of human SENP8 protease inhibitors | shares compounds with SENP7 block | Recombinant SENP8, Z-RLRGG-aminoluciferin luminescence, 60 min | inhibition, % at 12.5 µM | hit rate 40% among 6,200 | AID 488912;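 active = mean inhibition across replicates above about 50%, limit read from the data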
SENP6 confirm = human SENP6 inhibition, confirmed; hit rate 58% among 6,200; shares compounds with SENP7 block; recombinant SENP6, Z-RLRGG-aminoluciferin luminescence; AID 488915; inhibition, % at 12.5 µM
SENP7 conf = human SENP7 inhibition, confirmed; shares compounds with SENP7 block; hit rate 69% among 6,200; recombinant SENP7, Z-RLRGG-aminoluciferin luminescence, 40 min; AID 488917; inhibition, % at 12.5 µM
Casp3 SENP sel = selectivity test for SENP inhibitors: human caspase-3 inhibition. shares compounds with SENP7 block. purified caspase-3, Z-DEVD-aminoluciferin luminescence, 60 min. hit rate 60% among 6,200. inhibition, % at 12.5 µM;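 active = mean inhibition above about 50%, limit read from the data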;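 also: plate controls were enzyme with DMSO for no effect and wells without caspase-3 for full effect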
SENP luc ctr = luminescence interference (SENP counter-screen); inhibition, % at 12.5 µM; hit rate 39% among 6,200; Pre-incubated SENP8/Z-RLRGG-aminoluciferin, luciferase luminescence interference; shares compounds with SENP7 block;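 active = mean inhibition above about 50% when retested at one dose, limit read from the data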;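 also: plate controls were DMSO wells with completed reaction for no effect and substrate without enzyme for full effect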
SENP8 conf-2 = SENP8 (human) inhibition, single concentration confirmation; shares compounds with SENP8 block-2; purified SENP8, Nedd8-AMC/pro-Nedd8 cleavage fluorescence, 30 min; inhibition, % at 25 µM; hit rate 15% among 1,400; in the data active = inhibition mostly above about 39%, no sharp cut-off; inactive = mostly below about 34%
SENP1 inh conf = SENP1 (human) inhibition, single concentration confirmation | recombinant SENP1, CyPet-SUMO1-YPet FRET cleavage | inhibition, % at 10 µM | hit rate 34% among 520 | shares compounds with SENP1 inh; in the data active = inhibition mostly above about 35%, no sharp cut-off; inactive = mostly below about 32%;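 also: 0% = enzyme with DMSO and 100% = no enzyme control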
SENP1 kin conf = confirmation of human SENP1 SUMO protease inhibitors, kinetic; shares compounds with SENP1 inh; recombinant SENP1, CyPet-SUMO1-YPet FRET kinetic cleavage; inhibition, % at 10 µM; hit rate 26% among 520; in the data active = inhibition mostly above about 32%, no sharp cut-off; inactive = mostly below about 29%;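 also: 0% = DMSO with enzyme and 100% = no enzyme substrate only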
* hit, by the source's call; . = no result given.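 The calls were made as follows, unless noted: active = mean inhibition above about 50% in the one-dose retest (limit read from the data); inactive = the rest.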

SMILES | SENP8 block-1 | HSP90 inh | SENP7 block | SENP1 inh | SENP6 block | SENP8 block-2 | SENP8 conf-1 | SENP6 confirm | SENP7 conf | Casp3 SENP sel | SENP luc ctr | SENP8 conf-2 | others
O=C(Cc1ccccc1)c1nc2ccccc2s1 | 54* | 1 | 39 | -3 | 69* | 48* | 0 | 64* | 87* | 62* | 43 | 67*
CCOC(=O)NCc1ccc(S(=O)(=O)Nc2c(C)cccc2C)cc1 | 4 | 7 | 0 | 1 | 6 | 4 | . | . | . | . | . | .
Cc1ccc(Cl)c2sc(N3CCN(C(=O)c4ccco4)CC3)nc12 | 3 | . | 8 | 2 | 3 | 2 | . | . | . | . | . | .
O=C(CCc1ccccc1)NNc1cc(N2CCCCC2)nc(N2CCCCC2)n1 | 4 | 1 | 58* | -25 | 35 | 47* | 0 | 16 | -2 | -4 | -4 | 51*
O=C1C2=C(c3ccccc31)[N+](=O)[C@@H]1CCCC[C@@H]1N2[O-] | 49 | 0 | 57* | 3 | 81* | 74* | 14 | 56* | 25 | 15 | 5 | 74*
CC1CCN(c2ccc(NC(=O)c3ccc([N+](=O)[O-])o3)cc2)CC1 | 45 | . | 78* | 1 | 75* | 55* | -23 | -3 | 6 | 11 | -3 | -1
Cc1ccc(S(=O)(=O)N(C)C)cc1NC(=O)c1c(-c2c(F)cccc2Cl)noc1C | -2 | 0 | 4 | 0 | -12 | 22 | . | . | . | . | . | .
Nc1cc2c3c(cccc3c1)C(=O)N(CCN1CCCC1)C2=O | . | 3 | . | 38 | . | 24 | . | . | . | . | . | .
O=C(CCc1ccccc1)c1c(O)cc(O)cc1O | 52* | . | -7 | 2 | 63* | 48* | 65* | 60* | 77* | 19 | 67* | 28
O=C1c2ccccc2-c2nc3ccccc3nc21 | 17 | -1 | 38 | 6 | 51* | 47* | 37 | 53* | 49 | 64* | 16 | 89*
CCn1c(SCC(=O)Nc2nncs2)nnc1C(C)NC(=O)c1ccccc1Br (stereo not given) | 2 | 3 | 8 | 3 | -17 | 11 | . | . | . | . | . | .
CN(C)c1cc(Cl)c2nonc2c1N | 96* | 5 | 91* | 5 | 95* | 89* | 15 | 33 | 5 | -4 | -6 | 56*
O=C1Cc2ccccc2C(=O)N1OCc1ccc(Cl)cc1 | 28 | 4 | 52* | -5 | 71* | 92* | 12 | 28 | 17 | 15 | 4 | 64*
Cc1ccc2nc(-c3ccc4c(c3)NC(=O)CO4)cn2c1 | -6 | 2 | 1 | -4 | -13 | -199 | . | . | . | . | . | .
O=C(O)CCCCCNC(=O)OCC1c2ccccc2-c2ccccc21 | 4 | -3 | 2 | 4 | -10 | 10 | . | . | . | . | . | .
NC(=S)NNc1cccc2cccnc12 | 49 | 6 | 38 | 4 | 91* | 51* | -3 | 12 | -5 | 8 | 4 | 66*
O=C(NNc1cc(N2CCCC2)nc(N2CCCC2)n1)c1ccc([N+](=O)[O-])cc1 | 75* | -1 | 92* | -14 | 91* | 77* | 18 | 61* | 22 | -1 | -2 | 75*
O=C1OC(Nc2cc(Br)cc3cccnc23)c2ccccc21 (stereo not given) | -4 | 17* | 92* | 0 | 94* | 41* | 16 | 63* | 51* | 16 | 13 | -14
CCOP(=O)(OCC)c1cccc(P(=O)(c2ccccc2)c2ccccc2)c1O | 4 | -3 | -2 | 2 | -37 | -197 | . | . | . | . | . | .
O=C(N/N=C/c1cccnc1)c1ccc(Cl)c(Cl)c1 | -5 | . | -16 | 2 | -10 | 12 | . | . | . | . | . | .
Nc1ccn([C@@H]2O[C@H](CNCc3cnc(N4CCOCC4)s3)[C@@H](O)[C@H]2O)c(=O)n1 | . | . | . | -2 | . | 7 | . | . | . | . | . | .
COc1ccc(Nc2ccc(OC)cc2)cc1 | 24 | 6 | 11 | -1 | 54* | 96* | -6 | -10 | 7 | 10 | 11 | 14
CCCCNC(=O)C1(C)CCCCN1C(=O)c1ccc(C#N)cc1 (stereo not given) | . | . | . | 0 | . | 8 | . | . | . | . | . | .
Oc1ccc(N=Cc2ccc(OCc3ccccc3)cc2)cc1 | 57* | 0 | 43 | 6 | 91* | 66* | -3 | 57* | 68* | 50 | 7 | -9
CSc1cccc(NC(=O)C2CCCN(S(=O)(=O)c3cccs3)C2)c1 (stereo not given) | 6 | 4 | 2 | 2 | -8 | 4 | . | . | . | . | . | .
SMILES | SENP8 block-1 | HSP90 inh | SENP7 block | SENP1 inh | SENP6 block | SENP8 block-2 | SENP8 conf-1 | SENP6 confirm | SENP7 conf | Casp3 SENP sel | SENP luc ctr | SENP8 conf-2 | others
CC1=CC(=C(C#N)c2nc3ccccc3s2)C=C(C)N1c1ccc(F)cc1 | -6 | -3 | 1 | -25 | 54* | 85* | 12 | 15 | 9 | 5 | 4 | 26
Cc1ccc(S(=O)(=O)N2C[C@H]3C(=O)C[C@@H](c4ccccc4)N(S(=O)(=O)c4ccc(C)cc4)[C@H]3C[C@H]2c2ccccc2Cl)cc1 | . | . | . | 3 | . | 15 | . | . | . | . | . | .
O=[N+]([O-])c1cc([N+](=O)[O-])c2nonc2c1Nc1ccc(O)cc1 | -1 | 0 | 18 | -14 | 58* | 79* | -4 | 2 | -5 | 4 | 21 | 22
NCCNC(=O)c1ncsc1-c1cccc(F)c1 | -4 | . | 4 | 1 | -4 | 9 | . | . | . | . | . | .
O=C(N/N=C/c1ccc(N2CCOCC2)cc1)c1cccs1 | 63* | 5 | 76* | 32* | 74* | -376 | 67* | 69* | 92* | 90* | 70* | . | SENP1 inh conf=15;SENP1 kin conf=13
COc1cccc(-c2nnc(SCC(=O)NCc3ccc4c(c3)OCO4)n2Cc2ccco2)c1 | -1 | -8 | -6 | -5 | 1 | 24 | . | . | . | . | . | .
